tim23-1 inh: inhibits growth of tim23-1 mutant yeast; S. cerevisiae tim23-1 growth, BacTiter-Glo luminescence, 24 h; inhibition, % at 20 µM; hit rate 1.3% among 330,000;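 active = growth inhibition of the mutant yeast at or above 50%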;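 note: temperature-sensitive mutant grown at 25 °C; plate controls were DMSO-treated mutant yeast for no effect and medium wells lacking yeast for full effect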
CHOP UPR activ: activators of apoptotic arm of unfolded protein response (CHOP) | hit rate 0.34% among 330,000 | CHO-CHOP luciferase reporter, UPR activation, luminescence; percent of tunicamycin response over DMSO baseline | activation, % at 10 µM;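 active = at 10 µM dose, activation of 40% or more, normalized to positive control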;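 note: 100% = tunicamycin at 10 µg/mL and 0% = DMSO alone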
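System: CHO CHOP reporter cells. Amount: 500 cells per well. Buffer or medium: F12 medium, 10% FBS. Compound dosing: one dose, 10 µM in 0.5% DMSO. Incubation: 6 h compound exposure at 37 °C after overnight seeding. Technique: Steady-Glo luciferase luminescence. Benchmarks: tunicamycin and DMSO controls.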
TIM10 inh: TIM10 yeast growth inhibition; S. cerevisiae TIM10 strain growth, BacTiter-Glo luminescence, 24 h; inhibition, % at 10 µM; hit rate 1.4% among 330,000;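 active = inhibition of 40% or more at the single tested concentration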;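 note: wild-type TIM10 isogenic control strain grown at permissive 25 °C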
tim10-1 inh: inhibits growth of tim10-1 mutant yeast; inhibition, % at 20 µM; AID 463190; S. cerevisiae tim10-1 ts strain growth, BacTiter-Glo, 24 h; hit rate 2.2% among 330,000;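 active = inhibition of at least 40%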;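 note: mutant grown at 25 °C; 0% = DMSO wells with yeast and 100% = wells holding no yeast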
XBP1 UPR activ: adaptive UPR (XBP1) activation | AID 463104 | CHO-XBP1 luciferase reporter, IRE1-XBP1 UPR activation, luminescence; percent of tunicamycin response, DMSO as zero | activation, % at 20 µM | hit rate 0.33% among 330,000;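 active = versus positive control, 20 µM dose yields 30% or more activation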;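 note: 100% = tunicamycin at 10 µg/mL and 0% = DMSO only wells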
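Assay system: IRE1-XBP1 luciferase reporter CHO line. Input: 1000 cells/well. Buffer or medium: F12 with 10% serum. Doses: 20 µM, 1% DMSO. Times: overnight seeding at 37 °C, 6 h compound treatment at 37 °C. Technique: Steady-Glo luciferase glow luminescence, 10 min after reagent addition.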
tim10-1 conf: tim10-1 yeast growth inhibition, confirmed. shares compounds with tim10-1 inh. S. cerevisiae tim10-1 ts strain growth, BacTiter-Glo, 24 h. inhibition, % at 20 µM. hit rate 56% among 7,400. AID 463213;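 active = inhibition of yeast growth at or above a set limit in either of two repeat tests at 20 µM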;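 note: tim10-1 mutant grown at permissive 25 °C to find synthetic lethal compounds; 0% = DMSO yeast wells and 100% = medium wells without yeast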
TIM10 conf: TIM10 yeast growth inhibition, confirmed. inhibition, % at 10 µM. S. cerevisiae tim10 strain growth, BacTiter-Glo luminescence, 24 h. hit rate 63% among 4,600. shares compounds with TIM10 inh;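 active = inhibition of yeast growth at or above a set limit in either of two replicates at 10 µM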;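 note: this counterscreen used the strain with wild-type TIM10; 0% = yeast with DMSO and 100% = medium wells lacking yeast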
tim23-1 conf: tim23-1 yeast growth inhibition, confirmed; shares compounds with tim23-1 inh; S. cerevisiae tim23-1 growth, BacTiter-Glo luminescence, 24 h; inhibition, % at 20 µM; hit rate 83% among 4,400; AID 463218;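 active = inhibition above about 39% in either of two replicate wells at 20 µM, limit read from the data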;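 note: temperature-sensitive tim23-1 mutant grown at 25 °C; 0% = DMSO wells with yeast and 100% = medium wells without yeast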
Active calls of the source: *; . = not tested or not shown. This is a sample that favours compounds with a hit; in the whole collection about 3.9% have one here.

SMILES	tim23-1 inh	CHOP UPR activ	TIM10 inh	tim10-1 inh	XBP1 UPR activ	tim10-1 conf	TIM10 conf	tim23-1 conf
O=C(OCC(=O)C12CC3CC(CC(C3)C1)C2)c1ccc(O)cc1O	76*	3	27	53*	4	15	.	62*
N/C(=N\OC(=O)C1CCCCC1)c1ccc(Cl)cc1	53*	3	48*	63*	2	53*	43*	38*
O=C(Nc1ccc(OCC(F)(F)C(F)F)c(C(F)(F)F)c1)c1ccccc1O	54*	16	62*	81*	6	76*	-6	69*
Cc1ccc(C)c(NC(=O)CN(C)C(=O)c2cccc(N3C(=O)CCC3=O)c2)c1	14	2	-1	6	-3	.	.	.
O=C(N/N=C/c1ccc([N+](=O)[O-])o1)c1cn2ccc3ccccc3c2n1	74*	5	60*	59*	1	72*	78*	22
CCOc1ccccc1C(=O)Nc1cc(Cl)ccc1O	85*	1	59*	62*	-1	54*	52*	8
COc1ccc(/C=C/C(=O)c2c(O)ccc3c(C)cc(=O)oc23)cc1	50*	1	55*	51*	2	47*	57*	60*
c1ccc2c(OCCCN3CCCCCC3)cccc2c1	2	6	-31	-9	-3	.	.	.
COc1cc(C(=O)NC(C)c2cccc3ccccc23)cc(OC)c1OC (stereo not drawn)	3	1	-6	-18	-3	.	.	.
Cc1ccc(-n2nc(C)c(NS(=O)(=O)c3ccccc3)c2C)cc1C	28	1	27	39	1	.	.	.
COC(=O)c1ccc2c(c1)C(C)(C)C(/C=C/c1ccccc1O)=[N+]2C	66*	-9	56*	65*	-6	57*	53*	71*
CCc1c(O)nc(SCc2ccccc2)n(C(C)CC)c1=O (stereo not drawn)	52*	-2	37	41*	-1	45*	.	48*
Cc1cc(C)c(C#N)c(SCC(=O)Nc2c(C)n(C)n(-c3ccccc3)c2=O)n1	7	3	-9	-7	-3	.	.	.
O=C/C=C/c1coc2ccc3ccccc3c2c1=O	40	2	7	24	0	.	.	.
O=C(N/N=C/c1ccccc1O)NC12CC3CC(CC(C3)C1)C2	71*	4	29	44*	8	36*	.	68*
COC(=O)N/N=C/c1cc([N+](=O)[O-])cc(Br)c1O	5	2	3	26	1	.	.	.
N#C/C(=C\c1cccnc1)C(=O)Nc1cccc(Cl)c1	85*	3	50*	48*	2	34*	24	78*
COC(=O)CCNC(=O)c1nn(Cc2ccccc2)c(=O)c2ccccc12	-1	2	-5	-7	1	.	.	.
O=C(Nc1cccnc1)c1cc2c(s1)-c1ccccc1OC2	-4	2	4	-17	3	.	.	.
CC(=O)N1c2ccc(S(=O)(=O)NCC3CCC(C(=O)N4CCCC(C)C4)CC3)cc2CC1C (stereo not drawn)	8	2	6	8	-6	.	.	.
COc1cc2oc3ccccc3c(=O)c2cc1OC	63*	5	7	43*	11	21	.	53*
Cn1c(CNC(=O)CCNC(=O)c2cccc(F)c2)cc(=O)n(C)c1=O	5	2	2	-11	-1	.	.	.
COc1cccc(C(=O)O/N=C(\N)c2ccncc2)c1OC	-8	4	-2	3	1	.	.	.
N/C(=N\OC(=O)c1cc(-c2ccccc2)nc2ccccc12)c1cccnc1	80*	0	71*	52*	6	66*	77*	30
CCCN1CCN(CCCNC(=O)c2ccc(CS(=O)c3ccc(OC)cc3)o2)CC1 (stereo not drawn)	-12	0	5	-16	-3	.	.	.
SMILES	tim23-1 inh	CHOP UPR activ	TIM10 inh	tim10-1 inh	XBP1 UPR activ	tim10-1 conf	TIM10 conf	tim23-1 conf
COCCNC(=O)/C(C#N)=C/c1ccc(O)cc1	42	0	14	35	-1	.	.	.
O=C(N(c1ccccc1)c1ccccc1)N(c1ccccc1)c1ccccc1	52*	1	39	46*	6	22	.	41*
O=S(=O)(c1cccc(NC(=S)N2CCN(c3ccccc3)CC2)c1)C(F)F	20	-2	18	33	-3	.	.	.
COc1cnc(-c2ccccn2)nc1Oc1ccccc1Cl	-4	0	-1	14	0	.	.	.
Cc1ccc(S(=O)(=O)N(C)CC(=O)Nc2ccccc2N2CCCC2)cc1	43	1	18	32	-2	.	.	.
CCNC(=S)NNC(=O)c1cc(-c2ccc(OC)cc2)nc2ccccc12	86*	5	54*	82*	-1	74*	-30	78*
O=C(NC(=S)Nc1cccc(C(F)(F)F)c1)c1ccc2nonc2c1	56*	0	27	51*	8	22	.	63*
Oc1ccc(N=Nc2ccccc2)o1	68*	21	18	67*	-11	67*	.	75*
COc1ccc(C(=O)C(C)OC(=O)c2nc3nccc(C)n3n2)cc1 (stereo not drawn)	18	1	3	9	0	.	.	.
CCOc1ccc(NS(=O)(=O)c2ccc(C(=O)N3CCC3)cc2)cc1	-24	-2	-3	-2	-5	.	.	.
CCOc1ccc(Br)cc1C1=NN(C(C)=O)C(c2ccc([N+](=O)[O-])s2)O1 (stereo not drawn)	83*	4	45*	64*	-1	71*	55*	65*
COc1ccc(-c2csc(Nc3ccccc3)n2)cc1	54*	4	61*	46*	0	37*	43*	48*
COc1ccccc1Nc1nc(NCCO)c2ccccc2n1	4	1	2	15	0	.	.	.
COc1cc(/C=N/Nc2ccccc2)ccc1O	18	4	18	-4	1	.	.	.
CCn1c(-c2ccccn2)nc2cc(S(=O)(=O)N(C)C)ccc21	11	4	22	2	12	.	.	.
Cc1ccc(NC(=O)NN2CCN(C)CC2)cc1C	18	1	17	-5	-5	.	.	.
Cc1ccc(C(=O)NCC(=O)Nc2ccc(Cl)cc2)s1	-12	0	-43	-69	-2	.	.	.
CCNC(=S)N/N=C/c1cn(Cc2ccccc2F)c2ccccc12	18	1	30	14	3	.	.	.
CCN(CC)c1ccc(/C=C/c2ccc3ccc(OC)cc3[n+]2CC)cc1	68*	27	31	73*	17	68*	.	58*

Screens deposited in PubChem BioAssay by Sanford-Burnham Center for Chemical Genomics.
